# Reference: ChEMBL document CHEMBL4330085, “Peptidomimetic plasmepsin inhibitors with potent anti-malarial activity and selectivity against cathepsin D” (Eur J Med Chem, 2019)
# pEC50, pIC50: −log10 of the molar value. The source made the active and inactive calls. The calls are words filed in the database; no cut-off is given here.
# Legend:
# [1] = molecular target: Plasmepsin 4 (Plasmodium falciparum, UniProt Q17SB2); assay: Inhibition of Plasmodium falciparum plasmepsin 4 using DABCYL-Glu-Arg-Nle-Phe-Leu-Ser-Phe-Pro-EDANS as substrate preincubated for 30 mins followed by substrate addition and measured every min for 8 to 15 mins by FRET assay
# Plasmepsin 4, sequence (Q17SB2 whole entry): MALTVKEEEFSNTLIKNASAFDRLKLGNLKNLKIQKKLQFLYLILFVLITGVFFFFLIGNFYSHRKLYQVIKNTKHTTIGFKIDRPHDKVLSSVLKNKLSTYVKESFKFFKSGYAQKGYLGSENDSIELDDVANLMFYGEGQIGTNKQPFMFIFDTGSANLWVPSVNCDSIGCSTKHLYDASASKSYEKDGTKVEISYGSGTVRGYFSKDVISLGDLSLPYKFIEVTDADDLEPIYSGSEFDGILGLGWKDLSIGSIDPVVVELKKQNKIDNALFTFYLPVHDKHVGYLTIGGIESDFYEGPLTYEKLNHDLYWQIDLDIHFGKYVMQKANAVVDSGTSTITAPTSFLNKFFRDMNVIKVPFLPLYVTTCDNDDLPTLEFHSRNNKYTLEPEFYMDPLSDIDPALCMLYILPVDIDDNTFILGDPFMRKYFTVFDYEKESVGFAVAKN
# [2] = molecular target: Cathepsin D (Homo sapiens, UniProt P07339); assay: Inhibition of human cathepsin D using DABCYL-Glu-Arg-Nle-Phe-Leu-Ser-Phe-Pro-EDANS as substrate preincubated for 30 mins followed by substrate addition and measured every min for 8 to 15 mins by FRET assay
# Cathepsin D, sequence (P07339 65-162 limits assumed): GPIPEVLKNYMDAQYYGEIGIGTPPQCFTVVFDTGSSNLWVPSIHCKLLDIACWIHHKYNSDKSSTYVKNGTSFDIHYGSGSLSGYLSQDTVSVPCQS
# Cathepsin D, sequence (P07339 169-412 limits assumed): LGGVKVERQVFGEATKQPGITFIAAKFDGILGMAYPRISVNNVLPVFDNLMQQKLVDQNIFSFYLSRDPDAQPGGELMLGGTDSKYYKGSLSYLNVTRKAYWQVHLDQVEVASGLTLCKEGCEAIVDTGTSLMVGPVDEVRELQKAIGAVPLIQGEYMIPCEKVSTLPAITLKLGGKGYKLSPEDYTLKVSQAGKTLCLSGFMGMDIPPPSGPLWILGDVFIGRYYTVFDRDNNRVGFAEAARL
# [3] = system: Plasmodium falciparum; assay: Antimalarial activity against blood stage form of Plasmodium falciparum 3D7 infected in erythrocytes after 96 hrs by SYBR Green I dye-based spectrophotometric analysis; assay type: functional, organism-based; details: 3D7, 96 h
# Procedure, shortened: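 P. falciparum blood-stage growth was read by SYBR Green fluorescence after a 96 h incubation (2 erythrocytic cycles). EC50 values came from triplicate samples in 2 separate biological assays, with a reference inhibitor as positive control.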
# [4] = molecular target: Plasmepsin I (Plasmodium falciparum, UniProt P39898); assay: Inhibition of Plasmodium falciparum plasmepsin 1 using DABCYL-Glu-Arg-Nle-Phe-Leu-Ser-Phe-Pro-EDANS as substrate preincubated for 30 mins followed by substrate addition and measured every min for 8 to 15 mins by FRET assay
# Plasmepsin I, sequence (P39898 whole entry): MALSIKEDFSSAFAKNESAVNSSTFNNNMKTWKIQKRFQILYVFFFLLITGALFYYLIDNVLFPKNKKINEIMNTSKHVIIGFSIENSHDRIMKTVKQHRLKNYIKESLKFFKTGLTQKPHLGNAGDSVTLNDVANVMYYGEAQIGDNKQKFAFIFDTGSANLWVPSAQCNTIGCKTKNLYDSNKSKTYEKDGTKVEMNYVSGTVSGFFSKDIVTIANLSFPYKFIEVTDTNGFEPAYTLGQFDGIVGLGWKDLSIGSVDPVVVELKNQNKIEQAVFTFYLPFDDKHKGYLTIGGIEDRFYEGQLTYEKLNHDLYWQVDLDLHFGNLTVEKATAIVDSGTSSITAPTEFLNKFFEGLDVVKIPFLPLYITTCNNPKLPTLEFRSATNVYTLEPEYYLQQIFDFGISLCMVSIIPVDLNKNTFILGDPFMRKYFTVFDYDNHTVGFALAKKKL
# [5] = molecular target: Plasmepsin II (Plasmodium falciparum, UniProt P46925); assay: Inhibition of Plasmodium falciparum plasmepsin 2 using DABCYL-Glu-Arg-Nle-Phe-Leu-Ser-Phe-Pro-EDANS as substrate preincubated for 30 mins followed by substrate addition and measured every min for 8 to 15 mins by FRET assay
# Plasmepsin II, sequence (P46925 whole entry): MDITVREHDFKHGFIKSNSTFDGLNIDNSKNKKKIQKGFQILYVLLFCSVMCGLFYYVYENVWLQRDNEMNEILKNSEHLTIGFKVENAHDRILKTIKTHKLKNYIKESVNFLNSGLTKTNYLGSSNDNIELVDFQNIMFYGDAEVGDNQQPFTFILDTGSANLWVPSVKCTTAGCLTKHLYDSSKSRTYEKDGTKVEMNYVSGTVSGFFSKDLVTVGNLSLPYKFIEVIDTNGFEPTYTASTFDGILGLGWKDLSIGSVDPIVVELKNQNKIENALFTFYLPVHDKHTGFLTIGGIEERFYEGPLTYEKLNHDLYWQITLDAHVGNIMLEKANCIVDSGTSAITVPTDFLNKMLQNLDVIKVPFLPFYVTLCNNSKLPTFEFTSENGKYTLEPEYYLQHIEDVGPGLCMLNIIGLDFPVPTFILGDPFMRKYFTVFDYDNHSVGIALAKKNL
# [6] = molecular target: Plasmepsin X (Plasmodium falciparum (isolate 3D7)) (UniProt Q8IAS0); assay: Inhibition of Plasmodium falciparum plasmepsin 10-mediated SUB1 maturation and egress assessed as enrichment of SUB1 p54 form level at 10 nM after 8 hrs by Western blot analysis
# Plasmepsin X (Plasmodium falciparum (isolate 3D7)), sequence (Q8IAS0 whole entry): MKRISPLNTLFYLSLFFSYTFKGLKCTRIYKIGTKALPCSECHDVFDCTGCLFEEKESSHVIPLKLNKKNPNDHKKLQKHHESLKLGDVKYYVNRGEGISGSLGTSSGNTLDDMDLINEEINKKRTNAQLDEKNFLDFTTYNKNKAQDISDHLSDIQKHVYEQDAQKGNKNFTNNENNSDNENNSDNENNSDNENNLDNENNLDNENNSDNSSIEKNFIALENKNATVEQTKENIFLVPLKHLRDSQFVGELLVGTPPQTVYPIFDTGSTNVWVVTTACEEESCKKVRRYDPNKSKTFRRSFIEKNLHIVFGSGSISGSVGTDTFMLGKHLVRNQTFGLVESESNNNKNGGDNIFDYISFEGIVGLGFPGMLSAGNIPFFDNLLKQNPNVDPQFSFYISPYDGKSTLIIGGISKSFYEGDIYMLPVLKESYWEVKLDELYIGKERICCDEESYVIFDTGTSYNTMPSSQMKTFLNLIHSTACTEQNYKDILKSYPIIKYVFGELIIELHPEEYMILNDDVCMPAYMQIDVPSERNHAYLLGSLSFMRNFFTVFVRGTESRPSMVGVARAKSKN
# Procedure, shortened: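 Synchronous cultures of immature intracellular parasites were exposed for ~8 h to compound at 10 nM. Controls were vehicle (DMSO, 1% v/v) and a cGMP-dependent protein kinase inhibitor at 2 μM. Parasite extracts were analysed by Western blot with anti-SUB1 antibody, scoring the p54 and p47 forms.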
# [7] = molecular target: Plasmepsin X (Plasmodium falciparum (isolate 3D7)) (UniProt Q8IAS0); assay: Inhibition of Plasmodium falciparum plasmepsin 10-mediated SUB1 maturation and egress assessed as reduction in SERA5 P50 level at 10 nM by Western blot analysis
Compound,pIC50 [1],pIC50 [2],pEC50 [3],pIC50 [4],pIC50 [5],inhibition [6],inhibition [7]
COc1cccc(C(C)(C)NC[C@@H](O)[C@H](Cc2ccccc2)NC(=O)c2cc(C(=O)NCCOC(C)(C)C)cc(N3CCCCC3)c2)c1,7.51,6.82,,,,,
CCCN(CCC)C(=O)c1cc(C#N)cc(C(=O)N[C@@H](Cc2ccccc2)[C@H](O)CNC(C)(C)c2cccc(OC)c2)c1,7.23,6.25,,,,,
COc1cccc(C(C)(C)NC[C@@H](O)[C@H](Cc2ccccc2)NC(=O)c2cc(C(=O)N(CC(C)C)CC(C)C)cc(N3CCCCC3)c2)c1,6.30,5.89,,,,,
CCCN(CCC)C(=O)c1cc(C)cc(C(=O)N[C@@H](Cc2ccccc2)[C@H](O)CNC(C)(C)c2cccc(OC)c2)c1,7.64,6.68,,,,,
COc1cccc(C(C)(C)NC[C@@H](O)[C@H](Cc2ccccc2)NC(=O)c2cc(C(=O)N(C)C)cc(N3CCCCC3)c2)c1,7.06,6.30,,,,,
COc1cccc(C(C)(C)NC[C@@H](O)[C@H](Cc2ccccc2)NC(=O)c2cc(C(=O)NCC3CC3)cc(N3CCCCC3)c2)c1,7.52,6.12,8.74,5.74,6.30,,
COc1cccc(C(C)(C)NC[C@@H](O)[C@H](Cc2ccccc2)NC(=O)c2cc(C(=O)NCCCO)cc(N3CCCCC3)c2)c1,7.03,5.65,,,,,
CCCN(CCC)C(=O)c1cccc(C(=O)N[C@@H](Cc2ccccc2)[C@H](O)CNC(C)(C)c2cccc(OC)c2)c1,7.24,5.94,9.52,5.51,5.77,Active,Active
COc1cccc(C(C)(C)NC[C@@H](O)[C@H](Cc2ccccc2)NC(=O)c2cc(C(=O)NCC(C)(C)OC)cc(N3CCCCC3)c2)c1,7.32,5.68,8.70,5.13,5.27,,
COc1cccc(C(C)(C)NC[C@@H](O)[C@H](Cc2ccccc2)NC(=O)c2cc(C(=O)NCCN(C)C)cc(N3CCCCC3)c2)c1,6.44,5.32,,,,,
COc1cccc(C(C)(C)NC[C@@H](O)[C@H](Cc2ccccc2)NC(=O)c2cc(C(=O)N(CCC(F)(F)F)CCC(F)(F)F)cc(N3CCCCC3)c2)c1,6.68,6.92,,,,,
COc1cccc(C(C)(C)NC[C@@H](O)[C@H](Cc2ccccc2)NC(=O)c2cc(C(=O)NCC(C)(C)C)cc(N3CCCCC3)c2)c1,7.57,6.40,8.22,5.70,6.07,,
COCCN(CCOC)C(=O)c1cc(C(=O)N[C@@H](Cc2ccccc2)[C@H](O)CNC(C)(C)c2cccc(OC)c2)cc(N2CCCCC2)c1,7.43,7.00,,,,,
COc1cccc(C(C)(C)NC[C@@H](O)[C@H](Cc2ccccc2)NC(=O)c2cc(C(=O)NCCO)cc(N3CCCCC3)c2)c1,6.68,5.85,,,,,
CCCN(CCC)C(=O)c1cc(Cl)cc(C(=O)N[C@@H](Cc2ccccc2)[C@H](O)CNC(C)(C)c2cccc(OC)c2)c1,8.10,7.02,,,,,
CCCN(CCC)C(=O)c1cc(C(=O)N[C@@H](Cc2ccccc2)[C@H](O)CNC(C)(C)c2cccc(OC)c2)cc(C(=O)N(CCC)CCC)c1,7.74,6.15,8.22,6.11,6.57,,
CCCN(CCC)C(=O)c1cc(F)cc(C(=O)N[C@@H](Cc2ccccc2)[C@H](O)CNC(C)(C)c2cccc(OC)c2)c1,7.30,6.00,8.82,5.96,5.96,Active,Active
CCN(CC)C(=O)c1cc(C(=O)N[C@@H](Cc2ccccc2)[C@H](O)CNC(C)(C)c2cccc(OC)c2)cc(N2CCCCC2)c1,7.85,6.60,8.82,6.10,6.80,Active,
COc1cccc(C(C)(C)NC[C@@H](O)[C@H](Cc2ccccc2)NC(=O)c2cccc(C(=O)NCCC(F)(F)F)c2)c1,6.82,5.31,8.22,4.99,4.98,,
CCCN(CCC)C(=O)c1cc(C(=O)N[C@@H](Cc2ccccc2)[C@H](O)CNC(C)(C)c2cccc(OC)c2)cc(C(F)(F)F)c1,7.82,7.17,,,,,
COc1cccc(C(C)(C)NC[C@@H](O)[C@H](Cc2ccccc2)NC(=O)c2cccc(C(=O)NCC(C)(C)C)c2)c1,7.12,5.42,8.70,5.25,5.15,,
COc1cccc(C(C)(C)NC[C@@H](O)[C@H](Cc2ccccc2)NC(=O)c2cc(C(=O)NCC(C)(C)O)cc(N3CCCCC3)c2)c1,7.00,5.78,,,,,
COc1cccc(C(C)(C)NC[C@@H](O)[C@H](Cc2ccccc2)NC(=O)c2cc(C(=O)NCC3CCCCC3)cc(N3CCCCC3)c2)c1,7.05,6.82,,,,,
COc1cccc(C(C)(C)NC[C@@H](O)[C@H](Cc2ccccc2)NC(=O)c2cc(C(=O)N(CCO)CCO)cc(N3CCCCC3)c2)c1,7.17,6.57,,,,,
COc1cccc(C(C)(C)NC[C@@H](O)[C@H](Cc2ccccc2)NC(=O)c2cc(C(=O)NCc3ccccc3)cc(N3CCCCC3)c2)c1,7.42,6.66,,,,,
COCCNC(=O)c1cc(C(=O)N[C@@H](Cc2ccccc2)[C@H](O)CNC(C)(C)c2cccc(OC)c2)cc(N2CCCCC2)c1,7.30,6.12,,,,,
COc1cccc(C(C)(C)NC[C@@H](O)[C@H](Cc2ccccc2)NC(=O)c2cc(C(=O)NC(C)(C)CO)cc(N3CCCCC3)c2)c1,6.92,5.84,,,,,
COc1cccc(C(C)(C)NC[C@@H](O)[C@H](Cc2ccccc2)NC(=O)c2cc(C(=O)NCCC(F)(F)F)cc(N3CCCCC3)c2)c1,7.62,6.24,8.70,5.60,5.66,,
